PMC6244714 (European Journal of Drug Metabolism and Pharmacokinetics, 2018)
In brackets after ≈: the same amount, converted by molar mass. Where two headings read alike, the source gives them in different places.

Legend:
[1] = assay type: in vivo, human
[2] = assay type: in vivo, human; settings: healthy subjects
Summary of the method: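 Open-label, one-sequence, two-period crossover in healthy males and females aged 18–55 years with BMI 18.5–29.9 kg/m2. Period 1: single oral 100 mg tablet of test compound after an ≥8 h fast. Period 2: proton-pump inhibitor 40 mg once daily on Days 1–9, with test compound given 2 h after it on Day 7. Safety was assessed in all subjects dosed with test compound, using TEAE nature, frequency and severity, blood pressure, pulse, hematology, biochemistry, urinalysis and 12-lead ECG.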

gastric pH = settings: omeprazole 40 mg once daily, healthy subjects; cited from earlier work
CYP2C19 = settings: cited from earlier work
[3] = healthy volunteers; cited from earlier work
[4] = cited from earlier work
[5] = ref data on file, cited from earlier work

## COc1ccc2[nH]c([S+]([O-])Cc3ncc(C)c(OC)c3C)nc2c1 (stereo not shown) [Omeprazole]
[1]; human, plasma, po, 40 mg
  AUC: 4230 ng·h/mL
[1]; omeprazole 40 mg daily oral, Day 7 of Period 2, plasma
  mean trough: 0.494 ng/mL
[2]
  Total number of TEAEs reported: eight
Gastric pH
  gastric pH: ~ 5
CYP2C19
  inhibitor of CYP2C19: inhibitor

## Cc1nc(C(=O)NCC(=O)O)c(O)c2ccc(Oc3ccccc3)cc12 [Roxadustat]
[2]; 100 mg roxadustat alone or in combination with multiple daily oral doses of 40 mg omeprazole
  Overall safety and tolerability: safe and well tolerated
[3]
  impact on Cmax or AUCinf of S- or R-warfarin: does not impact
[4]; after a single dose
  terminal elimination half-life (t½): 12 to 14 h
[4]; after oral administration
  time to maximum plasma concentration: approximately 2 h
CYP2C19; background statement, no reference given
  substrate for CYP2C19: not a substrate
[5]; 50 mM potassium phosphate buffer at pH 7.5
  solubility: 3700 µg/mL (≈ 10.5 mM)
[5]; pH ~ 5
  in vitro solubility: 6 µg/mL
[5]; simulated gastric fluid buffer at pH 1.2
  solubility: 1 µg/mL (≈ 0.00284 mM)
